Laboratory results from PubChem BioAssay.
Inconclusive results are not listed.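 Rule for the calls, unless noted: active = RAM network inhibition above 8.4% in each of two replicates, 3 SD over the compound average; inconclusive = above 8.4% inhibition in only one replicate; inactive = 8.4% inhibition or less in each replicate.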

Legend:
[1] = S. cerevisiae growth inhibition in permissive medium (OD615), pilot counter-assay for S. cerevisiae lifespan shortening project, permissive growth control (AID 705;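 active = growth inhibition above 25% in both replicates, a cutoff set 3 SD above the mean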); settings: OD615, 24 h, at 10 µM, hits give high values
How it was run: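 Timing: 24 h exposure, 30 °C / Material: Saccharomyces cerevisiae strain carrying genetically modified DeaD replicative-lifespan system / Signal: OD at 615 nm / Compound: 10 µM single dose, 0.25% DMSO / Medium: SC raffinose/galactose permissive medium / Evaluation: reduction in yeast growth (OD615)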

[2] = S. cerevisiae growth inhibition in restrictive medium, OD615, pilot screen, restrictive growth control, yeast lifespan reduction project (AID 706;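 active = growth inhibition above a set limit, 3 SD over mean compound inhibition, in both replicates, cut at about 43% in these data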;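 note: modified DeaD lifespan yeast strain shifted to restrictive glucose medium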); settings: OD615, 48 h, at 10 µM, hits give high values
How it was run: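 System: Engineered S. cerevisiae DeaD strain | Detection: OD615 | Buffer or medium: CSMM-D glucose medium | Doses: 10 µM compound, 0.25% DMSO | Timing: 4 h pre-growth plus 48 h compound exposure, 30 °C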

[3] = doxorubicin toxicity protection in MRP-1 cells – H69AR cells, CellTiter-Glo, duplicate, MRP-1 activator project, pilot screen (AID 807;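 active = viability increase at or above a cutoff of the median across tested compounds plus 3 SD, cut at about 8.5% in these data, passing the limit was not always enough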;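 note: compound pretreatment 18-22 h then 72 h combined with doxorubicin; 0% = doxorubicin alone and 100% = vehicle without doxorubicin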); settings: H69AR viability with doxorubicin, CellTiter-Glo luminescence; at 10 µM; hits give high values
[4] = viability of HCT116 without oncogenic beta-catenin – human colon tumor cells, pilot screen (AID 823;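 active = cell viability at or below a set limit in both duplicate runs, the limit being the all-compound median minus 4 SD, cut at about 23% in these data, passing the limit was not always enough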;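 note: 0% = wells killed by 20 µM Hyamine and 100% = untreated DMSO cell wells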); settings: HCT116 beta-catenin knockout viability, CellTiter-Glo, 60 h; at 10 µM; hits give low values
[5] = viability of PTEN-null HCT116 cells – cell-based, HCT116 clonal line, CellTiter-Glo, pilot screen (AID 824;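 active = viability at or below 27.92% in each of two runs, the all-compound median minus 4 SD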;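 note: 0% = 20 µM Hyamine control and 100% = vehicle cell control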); settings: HCT116 PTEN-deleted viability, 60 h, at 10 µM, hits give low values
[6] = RAM pathway blockade in budding yeast – dse1pr::URA3 reporter, 5-FOA selection, pilot screen (AID 869;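 active = inhibition over a set limit, the all-compound mean plus 3 SD, in both replicate runs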;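 note: 0% = DMSO wells with no growth and 100% = 10 µM 1-NA-PP1 with full growth; RAM network block rescues cells from 5-FOA so hits raise OD615 growth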); settings: S. cerevisiae dse1pr::URA3 5-FOA growth, OD615, 2 d; at 10 µM; hits give high values; strain carries analog-sensitive mutant Cbk1 kinase
[7] = RAM signaling pathway blockade in yeast – S. cerevisiae, Pdr1DBD-CYC8 efflux-inhibited sensitized strain, primary screen (AID 1298);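 note: 0% = DMSO untreated cells without growth and 100% = 10 µM 1-NA-PP1 full growth; higher means more yeast growth rescued from 5-FOA killing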; settings: S. cerevisiae cbk1-as DSE1-URA3 strain, 5-FOA growth OD615, 2 d; at 50 µM; hits give high values

CCCc1n[nH]c2c1C(=O)C(C(=O)OC)C(C)(C)C2 (centres undefined)
inactive: growth inhibition [1] -12.6% | growth inhibition [2] -12.8% | viability increase [3] -3.14% | viability [4] 95.9% | viability [5] 95.8% | inhibition [6] 1.14% | RAM network inhibition [7] 4.78%

CCN(CC)c1ccc(NC(=O)CN2C(=O)CSc3ncccc32)c(C)c1
inactive: growth inhibition [1] 1.52% | growth inhibition [2] -5.94% | viability increase [3] 0.51% | viability [4] 45.2% | viability [5] 66% | inhibition [6] 1.34% | RAM network inhibition [7] 6.12%

O=S(=O)(c1cccc2cccnc12)N1CCN(Cc2ccc3c(c2)OCO3)CC1
inactive: growth inhibition [1] -7.45% | growth inhibition [2] -17.5% | viability increase [3] -0.35% | viability [4] 84.3% | viability [5] 92.2% | inhibition [6] 1.28% | RAM network inhibition [7] 0.52%

COc1ccc(CCNC(=O)CC2Oc3ccc(Cl)cc3NC2=O)cc1OC (centres undefined)
inactive: growth inhibition [1] -0.31% | growth inhibition [2] -7.26% | viability increase [3] -0.06% | viability [4] 96.2% | viability [5] 97.6% | inhibition [6] 1.17% | RAM network inhibition [7] 5.03%

CCOc1ccccc1NC(=O)Cn1cnc2c(nnn2-c2cccc(OC)c2)c1=O
inactive: growth inhibition [1] -2.45% | growth inhibition [2] -1.71% | viability increase [3] -1.23% | viability [4] 87.2% | viability [5] 73.3% | inhibition [6] 3.82% | RAM network inhibition [7] 4.89%

COc1cc(C2C(C(=O)c3cccs3)=C(O)C(=O)N2Cc2ccco2)cc(OC)c1OC (centres undefined)
inactive: growth inhibition [1] -6.95% | growth inhibition [2] -3.81% | viability increase [3] -4.93% | viability [4] 93.1% | viability [5] 92.4% | inhibition [6] 2.94% | RAM network inhibition [7] 5%

COc1cc(C2C(C(=O)Nc3ccccc3OC)=C(C)Nc3ncnn32)ccc1O (centres undefined)
inactive: growth inhibition [1] -14.3% | growth inhibition [2] 14.1% | viability increase [3] -2.38% | viability [4] 100% | viability [5] 95.3% | inhibition [6] 1.42% | RAM network inhibition [7] -0.99%

CCC(C)Nc1nc2c(c(=O)n(C)c(=O)n2C)n1Cc1ccc(Cl)cc1 (centres undefined)
inactive: growth inhibition [1] -0.995% | growth inhibition [2] -4.79% | viability increase [3] -4.21% | viability [4] 79% | viability [5] 70.6% | inhibition [6] -0.035% | RAM network inhibition [7] 4.57%

Cc1ccc(C(=O)N2CCN(C3CCCCC3)CC2)s1
inactive: growth inhibition [1] -3.88% | growth inhibition [2] -0.76% | viability increase [3] -1.15% | viability [4] 102% | viability [5] 97.7% | inhibition [6] 1.48% | RAM network inhibition [7] 1.05%

CC(C)Sc1nc2c(cnn2-c2ccc(F)cc2)c(=O)[nH]1
inactive: growth inhibition [1] -8.33% | growth inhibition [2] -1.79% | viability increase [3] -3.72% | viability [4] 90.7% | viability [5] 97.3% | inhibition [6] 0.795% | RAM network inhibition [7] 3.54%

COc1ccc(S(=O)(=O)Cc2ccc(C(=O)NCc3ccc(F)cc3)o2)cc1
inactive: growth inhibition [1] -13.6% | growth inhibition [2] -14.1% | viability increase [3] -0.39% | viability [4] 92.2% | viability [5] 87.5% | inhibition [6] 0.735% | RAM network inhibition [7] 2.4%

COc1ccc(C)cc1NC(=O)c1cnc2scc(C)n2c1=O
inactive: growth inhibition [1] 9.45% | growth inhibition [2] -0.68% | viability increase [3] -5.49% | viability [4] 87.8% | viability [5] 84.8% | inhibition [6] 3.21% | RAM network inhibition [7] 3.95%

CCN(CC)S(=O)(=O)c1ccc(S(=O)(=O)N2CCN(CCC#N)CC2)cc1
inactive: growth inhibition [1] -8.46% | growth inhibition [2] -3.54% | viability increase [3] -1.58% | viability [4] 99.6% | viability [5] 94.7% | inhibition [6] 1.38% | RAM network inhibition [7] -1.32%

CCOCCOC(=O)C1=C(C)N(C)C(=O)NC1c1ccccc1Cl (centres undefined)
inactive: growth inhibition [1] 1.35% | growth inhibition [2] -7.18% | viability increase [3] -1.78% | viability [4] 101% | viability [5] 99.8% | inhibition [6] 0.375% | RAM network inhibition [7] 0.57%

COc1cccc(C2c3c(oc4ccccc4c3=O)C(=O)N2CCCN2CCOCC2)c1 (centres undefined)
inactive: growth inhibition [1] -10.5% | growth inhibition [2] -5.13% | viability increase [3] -3.16% | viability [4] 95.1% | viability [5] 93.1% | inhibition [6] 1.13% | RAM network inhibition [7] 2.84%

CN1CCN(S(=O)(=O)c2ccc3ccccc3c2)CC1
inactive: growth inhibition [1] -0.14% | growth inhibition [2] -1.93% | viability increase [3] -2.23% | viability [4] 103% | viability [5] 105% | inhibition [6] 2.92% | RAM network inhibition [7] 0.63%

Cn1c(=O)c2c(nc(N3CCN(Cc4ccccc4)CC3)n2CCSc2ncccn2)n(C)c1=O
inactive: growth inhibition [1] -9.24% | growth inhibition [2] -14% | viability increase [3] -0.19% | viability [4] 100% | viability [5] 106% | inhibition [6] 1.07% | RAM network inhibition [7] 2.77%

Cc1c(NC(=O)C2CCCN2S(=O)(=O)c2ccccc2)c(=O)n(-c2ccccc2)n1C (centres undefined)
inactive: growth inhibition [1] -8.82% | growth inhibition [2] -10.2% | viability increase [3] -1% | viability [4] 97.3% | viability [5] 107% | inhibition [6] 2.12% | RAM network inhibition [7] 0.05%

CC(C)(C)n1nc2c(c1NC(=O)c1ccccc1F)CS(=O)C2 (centres undefined)
inactive: growth inhibition [1] 1.35% | growth inhibition [2] 0.655% | viability increase [3] 0.62% | viability [4] 101% | viability [5] 101% | inhibition [6] 1.66% | RAM network inhibition [7] 1.67%

O=c1[nH]c(NCCCO)nc2c1C1(CCCC1)Cc1ccccc1-2
inactive: growth inhibition [1] -1.02% | growth inhibition [2] -4.91% | viability increase [3] -0.94% | viability [4] 97.1% | viability [5] 96.2% | inhibition [6] -0.175% | RAM network inhibition [7] 6.67%

NC(=O)c1nc(C2CCCCC2)nc2c1[nH]c(=O)n2-c1ccc(F)cc1
inactive: growth inhibition [1] -13.1% | growth inhibition [2] -17.8% | viability increase [3] -3.71% | viability [4] 87.4% | viability [5] 86% | inhibition [6] 1.69% | RAM network inhibition [7] 5.24%

COC(=O)c1ccc(Nc2cc(C)nc3nc(C)nn23)cc1
inactive: growth inhibition [1] -10.5% | growth inhibition [2] -4.57% | viability increase [3] -2.65% | viability [4] 97.3% | viability [5] 94.6% | inhibition [6] 1.67% | RAM network inhibition [7] 0.77%

Cc1ccc2nc(NC(=O)c3ccc(Cl)s3)sc2c1
inactive: growth inhibition [1] -17.2% | growth inhibition [2] -14.8% | viability increase [3] -6.45% | viability [4] 64.5% | viability [5] 63% | inhibition [6] 1.35% | RAM network inhibition [7] 2.06%

CC1Cc2nc(SCC(=O)N3CCOCC3)n(-c3ccccc3)c(=O)c2S1 (centres undefined)
inactive: growth inhibition [1] -10.7% | growth inhibition [2] -11.7% | viability increase [3] -0.68% | viability [4] 111% | viability [5] 104% | inhibition [6] 0.16% | RAM network inhibition [7] 0.95%

Cc1nn(C)c(C)c1S(=O)(=O)N(CC(=O)Nc1nccs1)c1ccc(C(C)C)cc1
inactive: growth inhibition [1] -0.91% | growth inhibition [2] -7.29% | viability increase [3] -4.04% | viability [4] 99% | viability [5] 90.5% | inhibition [6] 2.3% | RAM network inhibition [7] 2.72%

CCN1C(=O)c2ccc(-c3nc4ccccc4c(=O)o3)cc2C1=O
inactive: growth inhibition [1] -8.45% | growth inhibition [2] -0.43% | viability increase [3] -0.05% | viability [4] 99% | viability [5] 94.7% | inhibition [6] 1.71% | RAM network inhibition [7] 3.16%

NC(=O)CC1NC(=O)c2ccccc21 (centres undefined)
inactive: growth inhibition [1] -11.7% | growth inhibition [2] -6.05% | viability increase [3] 0.12% | viability [4] 91.7% | viability [5] 100% | inhibition [6] 1.28% | RAM network inhibition [7] 3.47%
